Test system: MS2 coat protein
Experiment: apparent Kd, MS2 coat protein; higher = weaker binding; RNA-MaP array; FMN 200 µM where present
Outline: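 Green signal from SNAP-549-labelled MS2 coat protein was normalised to red-channel RNA signal and to the median Fmax of control clusters. The protein was titrated from 0.7 or 1.5 nM, doubling to 3 µM, without and then with constant ligand, over designs transcribed by stalled E. coli RNA polymerase on Illumina sequencing-chip clusters, in 100 mM Tris-HCl pH 7.5, 80 mM KCl, 4 mM MgCl2, BSA, DTT, yeast tRNA and Tween-20. The apparent Kd is the median of filtered per-cluster binding-curve fits.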

[1] = designed as: ON switch for flavin mononucleotide, no ligand
[2] = ligand present: flavin mononucleotide, designed as: ON switch for flavin mononucleotide
[3] = designed as: OFF switch for flavin mononucleotide, no ligand
[4] = ligand present: flavin mononucleotide, designed as: OFF switch for flavin mononucleotide

Sequence: UCAUACAUUCGAGGAUAUCGGUGAGAAAUCUUUCGAGAAGGCGAUUCAUGAUUUAUUAUCCUGGACAUGAGGAUCACCCAUGUA
- apparent Kd [1]: 0.0853 µM
- apparent Kd [2]: 0.0655 µM

Sequence: GGAUCGAAUGUGAGGAUAUGCUGGUCCUUGGAUCAGCAGAAGGCACAUGAGGAUCACCCAUGUGUUCCCGGUCC
- apparent Kd [3]: 0.0795 µM
- apparent Kd [4]: 0.716 µM

Sequence: CCUAAGGACACAGGAUAUAGCGUGGUGGCUGGGCUCCCACGGCGAGCGGCGCUAGAAGGGUGACCACAUGAGGAUCACCCAUGU
- apparent Kd [1]: 0.538 µM
- apparent Kd [2]: 0.148 µM

Sequence: GUGUACAGAGGAUAUACAUGAGCAUGGAAACAUGCAACUUCACAUGAGGAUCACCCAUGUAGAAGGCUGUACAC
- apparent Kd [3]: 0.0251 µM
- apparent Kd [4]: 0.111 µM

Sequence: CACCGUUAAGUAGGAUAUCGUACAUGAGGAUCACCCAUGUAAUAAAUGAGAAUUUCGGAUGUAUGCGAGAAGGACUAAAUCGGC
- apparent Kd [3]: 0.0493 µM
- apparent Kd [4]: 0.043 µM

Sequence: AGUAUGUACGCAGGAUAUACAUGAGGAUCACCCAUGUGGAACAGUGUAGUGCUAGUUGAUCCUCAGUAGAAGGGCGGUCGAAUA
- apparent Kd [3]: 0.0625 µM
- apparent Kd [4]: 0.0916 µM

Sequence: UUCGCACAUGAGGAUCACCCAUGUCAGGAUAUUGUGGUGGGAACAACUGGGAAACGCACGAGAAGGGACACACA
- apparent Kd [3]: 0.0362 µM
- apparent Kd [4]: 0.0322 µM

Sequence: AUGCGGUCAGGAUAUGCAUGGCGGGACUUGCGUCGUGGCGUGGAGAAGGGACAUGAGGAUCACCCAUGUGGCGA
- apparent Kd [3]: 0.0773 µM
- apparent Kd [4]: 0.0826 µM

Sequence: AUCCUGCGAGGAUAUACAUAAUUUUUUUCGUUUUGACUCGAACAUGAGGAUCACCCAUGUAGAAGGUGCUACAC
- apparent Kd [3]: 0.0337 µM
- apparent Kd [4]: 0.0301 µM

Sequence: UGUCGGAGCAGAGGAUAUUACAUGAGGAUCACCCAUGUAUGAACCAAUAGCUGGAAACAGCUAUGUAAGAAGGCUGCUCCGACA
- apparent Kd [3]: 0.00531 µM
- apparent Kd [4]: 0.00942 µM

Sequence: UGUUGUAUUACAGGAUAUCUAGUAUUUUUAUCUAGAGAAGGGUAUUCACAUGAGGAUCACCCAUGUAUAUACGAGGAAGUUGUG
- apparent Kd [1]: 0.0331 µM
- apparent Kd [2]: 0.0332 µM

Sequence: AUGUGGUGCGUAGGAUAUCAUUGAAGAAAACCCUGAGAAGGACGUGAGGACAUGAGGAUCACCCAUGUGGAUCACCCAUGUCAU
- apparent Kd [3]: 0.315 µM
- apparent Kd [4]: 0.283 µM

Sequence: CAGCCCUGAGGAUAUCCCUCCUUGUACAUGAGGAUCACCCAUGUUCUCCUCUGGGCUUUGGGAGAAGGCAGGUCUC
- apparent Kd [3]: 0.0268 µM
- apparent Kd [4]: 0.0264 µM

Sequence: AAGGAGUCAGGAUAUGCUGCUCGUCACUUGCGUGAUGAGUAGCAGAAGGGACAUGAGGAUCACCCAUGUAAAGA
- apparent Kd [3]: 0.0512 µM
- apparent Kd [4]: 0.0614 µM

Sequence: GCUGCGCGAGGAUAUGCGGUUCGCGCUGUGGCCCGUGGCGCACAUGAGGAUCACCCAUGUAGAAGGCGUGCGGG
- apparent Kd [3]: 0.0123 µM
- apparent Kd [4]: 0.0131 µM

Sequence: GGUGGUGUCCGAGGAUAUCGUUAGGCGUUGUUGCGAGAAGGCGGACAUGAGGAUCACCCAUGUUUGAUAAAAGAGGAGGUUGUG
- apparent Kd [3]: 0.0861 µM
- apparent Kd [4]: 0.13 µM

Sequence: UAUCUGUGAGGAUAUCCGGGCCCGGGCGAAAGCCCGGGCCCGGAGAAGGCACAUGAGGAUCACCCAUGUGACCU
- apparent Kd [3]: 0.0148 µM
- apparent Kd [4]: 0.0191 µM

Sequence: GGCGGCGGACAAGGAUAUAAGACGCGGACCAAAUUAGAAGGUGUCAUCUGGCAAUGCGAAAGCAGACAUGAGGAUCACCCAUGU
- apparent Kd [1]: 0.0789 µM
- apparent Kd [2]: 0.0727 µM

Sequence: GUACCUUAUGAGAAGGCGGUCAUGAAACAUGAUCGAGGAUAUCAUGUAAACAUGAGGAUCACCCAUGUAUGGGUAUUAUGGUAG
- apparent Kd [1]: 0.0702 µM
- apparent Kd [2]: 0.0138 µM

Sequence: AUAUAAUAUCAGGAUAUGACUAGCCUCGGCUAGUCAGAAGGGAUGACAUGAGGAUCACCCAUGUGAUCAUAUAU
- apparent Kd [3]: 0.0328 µM
- apparent Kd [4]: 0.156 µM

Sequence: GGGUACAGCGGAGGAUAUCAUGUAAAUACAUGAGGAUCACCCAUGUCGAUGGAGACAUCGGAGAUUGAGAAGGCCGAUGUACCG
- apparent Kd [1]: 0.173 µM
- apparent Kd [2]: 0.00999 µM

Sequence: GUUUUCGCAUGAGGAUAUGCUCGCAUUUUAAGAGCAGAAGGUAUGUCUUUAGACAUGAGGAUCACCCAUGUAUUUAUCAUUGAA
- apparent Kd [2]: 0.0282 µM

Sequence: GCGCCUCAGAACAUGAGGAUCACCCAUGUGCUGCGGGCGCCGUAGGAUAUGAUGGUACGCUACCAUCAGAAGGAUGAUGGUACC
- apparent Kd [2]: 0.00502 µM

Sequence: UUAUUACGAGGAUAUCGUUUUUAUCACAUGAGGAUCACCCAUGUUGUUUAUGUUUCGUUUCGAGAAGGCGUUUGUU
- apparent Kd [3]: 0.0276 µM
- apparent Kd [4]: 0.0199 µM

Sequence: AUCAGCACGUCAGGAUAUACGUCACUGCGUCAGCAGUGUGGUAAGAUCACAUGAGGAUCACCCAUGUAGAAGGGACGAGCUGAU
- apparent Kd [3]: 0.0141 µM
- apparent Kd [4]: 0.317 µM

Sequence: GAGCGGGAAACAUGAGGAUCACCCAUGUAAUAAGUCCUCAAGUAGGAUAUGCACACGAGAAGUGUGCAGAAGGGCUACCCGGUC
- apparent Kd [3]: 0.0209 µM
- apparent Kd [4]: 0.0288 µM

Sequence: AAGGAACAUGAGGAUCACCCAUGUGAGGAUAUGUGAGAAGGAUUUGAGAAGGAGAGGGACAGAAGGCACUAGGA
- apparent Kd [3]: 0.0469 µM
- apparent Kd [4]: 0.0418 µM

Sequence: UGCAUGUAAGGAUAUGCAUCCGCCGACGUCCCGGCGGCACAGCAGAAGGUACAUGAGGAUCACCCAUGUGUCCC
- apparent Kd [3]: 0.0288 µM
- apparent Kd [4]: 0.155 µM

Sequence: CGUGCGUAUGUGAGGAUAUGCUGGUCCUUGGAUCGGCAGAAGGCACAUGAGGAUCACCCAUGUGGUGUCGUACU
- apparent Kd [3]: 0.238 µM
- apparent Kd [4]: 0.0324 µM

Sequence: UAUAGACAUGAGGAUCACCCAUGUAAGGAUAUCGGUACUAAUGGUAUAAUCUACUUAGCGAGAAGGUACAAUGU
- apparent Kd [3]: 0.031 µM
- apparent Kd [4]: 0.0307 µM

Sequence: GGUUGUAAUGUCAGCGAGUGUUAGAGAAGGUACAUGAGGAUCACCCAUGUACGUGAUCUUGCGAGUAAGGAUAUCUGUUAUUCA
- apparent Kd [3]: 0.0052 µM
- apparent Kd [4]: 0.0055 µM

Sequence: UGUCUAUAUGAAGGAUAUCUAAGCAUAAACCGUAGAGAAGGUCAAUAGUACAUGAGGAUCACCCAUGUUAGAAUUGAAGGGUUU
- apparent Kd [3]: 0.0176 µM
- apparent Kd [4]: 0.0232 µM

Sequence: GCCAACGCAUGAGGAUAUGCUCCCGUUUCGGGAGCAGAAGGCAUGUCAUAAGACAUGAGGAUCACCCAUGUAGUUAACAUGGCA
- apparent Kd [1]: 0.572 µM
- apparent Kd [2]: 0.0312 µM

Sequence: AAUAACAGAGGAUAUACUGUUUUAUGUGUUUAUUGUUUUAAACAUGAGGAUCACCCAUGUAGAAGGCUGAGUAA
- apparent Kd [3]: 0.0389 µM
- apparent Kd [4]: 0.039 µM

Sequence: UUACUAUUACAGAAGGUUAAAUAAUAUAUAAAUGAAGGAUAUGUGACAUGAGGAUCACCCAUGUUUCACCCACAUGAGGAUCAC
- apparent Kd [3]: 0.0121 µM
- apparent Kd [4]: 0.0133 µM

Sequence: GUGCGAGCCACAGGAUAUCUACAGAUUUAUCGUAGAGAAGGGUGACCUCGUGCACCACAUGAGGAUCACCCAUGUAACUAGGCG
- apparent Kd [1]: 0.0196 µM
- apparent Kd [2]: 0.0363 µM

Sequence: UUGGACGUCGUAGGAUAGGUAGGAUAUUCCUACAUGAGGAUCACCCAUGUUGACAUGGAAGAAGGACAGAAGGACGAUGUCCAU
- apparent Kd [1]: 0.142 µM
- apparent Kd [2]: 0.0057 µM

Sequence: AAAAAACAUGAGGAUCACCCAUGUAAAAAAAAUAGAGGAUAUGGGUGAUCCAAAAAAAAACCAGAAGGCUAAAAAA
- apparent Kd [1]: 0.0182 µM
- apparent Kd [2]: 0.0166 µM

Sequence: GCGACGGCGAAAGGAUAUCAAAAUCAACAGUGUUGAGAAGGUUCUCCGAGGGUCGCACAUGAGGAUCACCCAUGUCGCGAAUCU
- apparent Kd [1]: 0.0131 µM
- apparent Kd [2]: 0.0103 µM

Sequence: CGGGCGCCGAAGGGCGAAAGCCCACAUGAGGAUCACCCAUGUAGAAGGAGGGAAGAAACCAAAACCUAGGAUAUACAGGCGCCA
- apparent Kd [3]: 0.00843 µM
- apparent Kd [4]: 0.0105 µM

Sequence: GGUUGGCGAGGAUAUACAUGAGGAUCACCCAUGUGAGAGAAAAAAGUGAGUAAGAAAAGUAGAAGGCGCUGACG
- apparent Kd [3]: 0.0401 µM
- apparent Kd [4]: 0.302 µM

Sequence: ACAUAAAUUCGAGGAUAUCGGUGAUAUAAUUUACGAGAAGGCGAUAAAAGUUAUAAACUUAUAGACAUGAGGAUCACCCAUGUA
- apparent Kd [1]: 0.031 µM
- apparent Kd [2]: 0.0307 µM

Sequence: AAUUAAUUAAUUAAUUGGACGAUACAUGAGGAUCACCCAUGUAAGGAUAUGCAGUGGAAUACACUGCAGAAGGUACAUACGUCC
- apparent Kd [3]: 0.0154 µM
- apparent Kd [4]: 0.0255 µM

Sequence: GGUGGACAUGAGGAUCACCCAUGUGAGGAUAUCGGCCGGUUCGUGGUGGCUGGCCUCUCGAGAAGGCGCAUAGU
- apparent Kd [3]: 0.0581 µM
- apparent Kd [4]: 0.0719 µM

Sequence: GCGCACUAAGUGAGGAUAUCGUUUAUUUAUAGGAUCGAGAAGGCACAUGAGGAUCACCCAUGUUAAACGUGCGC
- apparent Kd [3]: 0.0185 µM
- apparent Kd [4]: 0.0139 µM

Sequence: GUACCUUAUGAGAAGGCGAUCAUAAAACAUGAUCGAGGAUAUCAUGUAAACAUGAGGAUCACCCAUGUAUGGGUAUUAUGGUAC
- apparent Kd [1]: 0.0687 µM
- apparent Kd [2]: 0.0175 µM

Sequence: UCAAGUAUGUAGGAUAUCGAUGUCCUUGGACAUCGAGAAGGACGUACAUGAGGAUCACCCAUGUAACUUGCAUG
- apparent Kd [3]: 0.219 µM
- apparent Kd [4]: 0.278 µM

Sequence: GUUAGCUCGUGAGGAUAUACAACACUGCUUCGGCAGUGUAUUAAGAUCACAUGAGGAUCACCCAUGUAGAAGGCACGAGCUGAU
- apparent Kd [3]: 0.0128 µM
- apparent Kd [4]: 0.256 µM

Sequence: UCUCGUUUCGCAGGAUAUGCUGGUCGGUCAUAAACCGGCCACAUGAGGAUCACCCAUGUGCCACAGCAGAAGGGUGACACUAGA
- apparent Kd [1]: 0.543 µM
- apparent Kd [2]: 0.059 µM
